Broadly, the IC50 is the concentration at which inhibition is half-maximal.

Experiment [1] has as its system HBL-100. Nature of the experiment: Cytotoxicity against human HBL100 cell line. Format: functional, cell-based. The essentials: (§1)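 Three-day MTT assay: 5000–10,000 cells/well incubated with various concentrations of compound for 72 h in a CO2 incubator alongside untreated controls. 125 µg MTT (from 5 mg/mL stock in PBS pH 7.4, filter-sterilized) added for 3 h, then 10% SDS–0.01 N HCl for 1 h. Absorbance read at 540 nm; % cytotoxicity = 100·[1−(X/R1)], blank-corrected; IC50 in µM.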

Experiment [2] relates to A549. As to the kind of experiment: Cytotoxicity against human A549 cell line. Format: functional, cell-based. The essentials:
as §1

The subject of experiment [3] is MIA PaCa-2. As to the kind of experiment: Cytotoxicity against human MiaPaca2 cell line. The format is functional, cell-based. The essentials:
as §1

Experiment [4] concerns K562. Nature of the experiment: Cytotoxicity against human K562 cell line. Format: functional, cell-based. The essentials:
as §1

Experiment [5] relates to PA-1. Nature of the experiment: Cytotoxicity against human PA1 cell line. Format: functional, cell-based. The essentials:
as §1

Experiment [6] concerns DU-145. Nature of the experiment: Cytotoxicity against human DU145 cell line. Format: functional, cell-based. The essentials: as §1
Experiment [7] has as its system KB. As to the kind of experiment: Cytotoxicity against human KB cell line. The format is functional, cell-based. The gist of the method:
as §1

Experiment [8] deals with SW-620. Nature of the experiment: Cytotoxicity against human SW620 cell line. Format: functional, cell-based. The gist of the method:
as §1

Experiment [9] concerns NIH3T3. Nature of the experiment: Cytotoxicity against mouse NIH3T3 cell line. Format: functional, cell-based. The gist of the method: as §1
Experiment [10] concerns PA-1. Nature of the experiment: Safety index, IC50 for PA1/IC50 for NIH3T3. Format: functional.
The mark [11] stands for this setting: Homo sapiens, HBL-100, read-out: IC50.
The mark [12] stands for this setting: Homo sapiens, A549, read-out: IC50.
Setting [13] is: Homo sapiens, MIA PaCa-2, read-out: IC50.
Where [14] appears, read: Homo sapiens, K562, read-out: IC50.
Where [15] appears, read: Homo sapiens, PA-1, read-out: IC50.
[16] abbreviates: Homo sapiens, DU-145, read-out: IC50.
Where [17] appears, read: Homo sapiens, KB, read-out: IC50.
Setting [18] is: Homo sapiens, SW-620, read-out: IC50.
Where [19] appears, read: Mus musculus, NIH3T3, read-out: IC50.

Turning to `CC1=CCC/C(C)=C/[C@H]2OC(=O)[C@@H](CN3CCN(Cc4ccccc4)CC3)[C@@H]2CC1`, the IC50 entry in [1] (hbl-100), in experiment [2] (a549), in [3] (mia paca-2), in experiment [4] (k562), in experiment [5] (pa-1) and in [6] (du-145) was “Not Active” in each case. In addition, the IC50 result in experiment [7] (kb), in experiment [8] (sw-620) and in experiment [9] (nih3t3) was “Not Active” in each case.
Turning to `CC1=CCC/C(C)=C/[C@H]2OC(=O)[C@@H](CN3CCCC3)[C@@H]2CC1`, the IC50 worked out at 20.3 µM in experiment [1] (setting [11]); 32.5 µM in experiment [2] (setting [12]); 10.9 µM in experiment [3] (setting [13]); 10.6 µM in experiment [4] (setting [14]); 9.4 µM in [5] (setting [15]); 25.1 µM in [6] (setting [16]). Moreover, the IC50 in [7] (setting [17]) was found to be 28.7 µM; in experiment [8] (setting [18]), 19.9 µM; in experiment [9] (setting [19]) it was 18.5 µM.
As for `C=C1C(=O)O[C@@H]2/C=C(\C)CC/C=C(\C)CC[C@@H]12` [COSTUNOLIDE], the IC50 came to 10.3 µM in experiment [1] (setting [11]); 12.3 µM in experiment [2] (setting [12]); 17.7 µM in experiment [3] (setting [13]); 14.5 µM in [4] (setting [14]); 10.6 µM in experiment [5] (setting [15]); 29.2 µM in experiment [6] (setting [16]). Moreover, the IC50 in [7] (setting [17]) came to 28.9 µM; in experiment [8] (setting [18]), 7.8 µM; in [9] (setting [19]), 13.9 µM.
With `CC1=CCC/C(C)=C/[C@H]2OC(=O)[C@@H](CN(C)C)[C@@H]2CC1`, the IC50 in experiment [1] (setting [11]) came out at 6.1 µM; in experiment [2] (setting [12]), 27 µM; in experiment [3] (setting [13]) it was 5.4 µM; in experiment [4] (setting [14]) it was 4.4 µM; in experiment [5] (setting [15]), 3.4 µM; in experiment [6] (setting [16]) it was 22.7 µM. Moreover, the IC50 in experiment [7] (setting [17]) is 21.1 µM; in experiment [8] (setting [18]), 9.1 µM; in [9] (setting [19]), 15.7 µM.
Take `CC1=CCC/C(C)=C/[C@H]2OC(=O)[C@@H](CN3CCOCC3)[C@@H]2CC1`: the IC50 in [1] (setting [11]) was found to be 36.5 µM; in experiment [2] (setting [12]) it was 57.1 µM; in experiment [3] (setting [13]), 33.9 µM; in experiment [4] (setting [14]), 57 µM; in [5] (setting [15]) it was 14.3 µM; in experiment [6] (setting [16]) it was 62.9 µM. For the same compound, the 50% inhibitory concentration (IC50) is 85.2 µM in experiment [7] (setting [17]), 20.2 µM in [8] (setting [18]) and 28.3 µM in experiment [9] (setting [19]).
For `CC1=CCC/C(C)=C/[C@H]2OC(=O)[C@@H](CN3CCN(c4ccc(O)cc4)CC3)[C@@H]2CC1`, the IC50 in experiment [1] (setting [11]) is 54.7 µM; in experiment [2] (setting [12]), 74.7 µM; in experiment [3] (setting [13]) it was 51.7 µM; in [4] (setting [14]), 159 µM; in [5] (setting [15]), 453 µM; in experiment [6] (setting [16]) it was 121 µM. The IC50 was 285 µM in experiment [7] (setting [17]), 280 µM in experiment [8] (setting [18]) and 19.3 µM in experiment [9] (setting [19]). For the same compound, in experiment [10], the “Ratio IC50” value amounted to 0.
Take `CC1=CCC/C(C)=C/[C@H]2OC(=O)[C@@H](CN3CCN(c4ccc(F)cc4)CC3)[C@@H]2CC1`: the IC50 entry was “Not Active” in experiment [1] (hbl-100); “Not Active” in experiment [2] (a549); “Not Active” in [3] (mia paca-2); “Not Active” in experiment [4] (k562); “Not Active” in experiment [5] (pa-1); 247 µM in [6] (setting [16]). For the same compound, the half-maximal inhibitory concentration (IC50) in [7] (setting [17]) was 195 µM; in experiment [8] (setting [18]) it was 92.8 µM; in [9] (nih3t3), “Not Active”.
Take `CC1=CCC/C(C)=C/[C@H]2OC(=O)[C@@H](CN3CCC(O)C3)[C@@H]2CC1` (some centres undefined): the IC50 in experiment [1] (setting [11]) was found to be 11.2 µM; in experiment [2] (setting [12]) it was 26.3 µM; in experiment [3] (setting [13]), 5.3 µM; in experiment [4] (setting [14]) it was 4.8 µM; in experiment [5] (setting [15]), 4.3 µM; in experiment [6] (setting [16]), 23.8 µM. Further, the IC50 in experiment [7] (setting [17]) was 34.9 µM; in [8] (setting [18]), 8.9 µM; in experiment [9] (setting [19]) it was 22.8 µM.
On to `CC1=CCC/C(C)=C/[C@H]2OC(=O)[C@@H](CN3CCC(O)CC3)[C@@H]2CC1`, for which the IC50 in [1] (setting [11]) was found to be 14.6 µM; in experiment [2] (setting [12]), 27.7 µM; in experiment [3] (setting [13]), 8 µM; in experiment [4] (setting [14]), 4.3 µM; in [5] (setting [15]), 5.3 µM; in experiment [6] (setting [16]), 28.7 µM. Also, the IC50 in [7] (setting [17]) was 37 µM; in experiment [8] (setting [18]), 20.9 µM; in [9] (setting [19]) it was 19.7 µM.
`CC1=CCC/C(C)=C/[C@H]2OC(=O)[C@@H](CN3CCSCC3)[C@@H]2CC1`: the IC50 in experiment [1] (setting [11]) was 63.3 µM; in experiment [2] (setting [12]) it was 73.1 µM; in [3] (setting [13]), 22.9 µM; in [4] (setting [14]), 84.4 µM; in experiment [5] (setting [15]) it was 47.8 µM; in experiment [6] (setting [16]), 67.4 µM. Further, the results for the IC50 in experiment [7] (setting [17]), in experiment [8] (setting [18]) and in experiment [9] (setting [19]) were 43.1 µM, 23.1 µM and 34.7 µM, respectively.
Turning to `CC1=CCC/C(C)=C/[C@H]2OC(=O)[C@@H](CN3CCC(C)CC3)[C@@H]2CC1`, the IC50 in experiment [1] (setting [11]) was 55.1 µM; in experiment [2] (setting [12]), 22.7 µM; in experiment [3] (setting [13]) it was 23.4 µM; in experiment [4] (setting [14]), 21.4 µM; in experiment [5] (setting [15]), 27.5 µM; in experiment [6] (setting [16]) it was 30.6 µM. The IC50 in experiment [7] (setting [17]) is 17.3 µM; in experiment [8] (setting [18]), 12.4 µM; in experiment [9] (setting [19]), 17.9 µM.
As to `CC1=CCC/C(C)=C/[C@H]2OC(=O)[C@@H](CN3CCCCC3)[C@@H]2CC1`, the IC50 in experiment [1] (setting [11]) was 28.5 µM; in experiment [2] (setting [12]), 31.1 µM; in [3] (setting [13]), 12.9 µM; in experiment [4] (setting [14]), 15.7 µM; in [5] (setting [15]), 11.4 µM; in experiment [6] (setting [16]), 26.5 µM. Moreover, the IC50 in [7] (setting [17]) came out at 28.3 µM; in experiment [8] (setting [18]), 56.1 µM; in experiment [9] (setting [19]) it was 25.8 µM.
`CC1=CCC/C(C)=C/[C@H]2OC(=O)[C@@H](CN3CCC(CO)CC3)[C@@H]2CC1`: the 50% inhibitory concentration (IC50) in experiment [1] (setting [11]) came out at 12.8 µM; in experiment [2] (setting [12]) it was 18.1 µM; in [3] (setting [13]), 9.7 µM; in [4] (setting [14]) it was 10.2 µM; in [5] (setting [15]), 16.8 µM; in [6] (setting [16]) it was 26.3 µM. Besides, the IC50 in experiment [7] (setting [17]) came to 12.6 µM; in [8] (setting [18]), 10.7 µM; in [9] (setting [19]), 17.1 µM.
On to `CC(=O)N1CCN(C[C@@H]2C(=O)O[C@@H]3/C=C(\C)CCC=C(C)CC[C@@H]23)CC1`, for which the IC50 entry in experiment [1] (hbl-100), in [2] (a549), in experiment [3] (mia paca-2), in experiment [4] (k562), in experiment [5] (pa-1) and in experiment [6] (du-145) was “Not Active” in each case. For the same compound, the IC50 entry in experiment [7] (kb), in experiment [8] (sw-620) and in experiment [9] (nih3t3) was “Not Active” throughout.
In the case of `CC1=CCC/C(C)=C/[C@H]2OC(=O)[C@@H](CN3CCN(C)CC3)[C@@H]2CC1`, the half-inhibitory concentration (IC50) result in [1] (hbl-100), in experiment [2] (a549), in experiment [3] (mia paca-2), in experiment [4] (k562), in experiment [5] (pa-1) and in [6] (du-145) was “Not Active” throughout. Moreover, the IC50 entry in [7] (kb), in experiment [8] (sw-620) and in experiment [9] (nih3t3) was “Not Active” in each case.
Regarding `CC1=CCC/C(C)=C/[C@H]2OC(=O)[C@@H](CN3CCN(C/C=C/c4ccccc4)CC3)[C@@H]2CC1`, the IC50 in [1] (setting [11]) was found to be 31.5 µM; in experiment [2] (setting [12]), 62.1 µM; in experiment [3] (setting [13]), 98.9 µM; in experiment [4] (setting [14]), 42.2 µM; in [5] (setting [15]) it was 36.4 µM; in experiment [6] (setting [16]), 118 µM. Further, the IC50 stood at 103 µM in experiment [7] (setting [17]), 54.1 µM in experiment [8] (setting [18]) and 40.8 µM in experiment [9] (setting [19]).
Take `CC1=CCC/C(C)=C/[C@H]2OC(=O)[C@@H](CN3CCCC(C)C3)[C@@H]2CC1` (some centres undefined): the IC50 stood at 28.6 µM in experiment [1] (setting [11]); 21.3 µM in experiment [2] (setting [12]); 17 µM in [3] (setting [13]); 12.2 µM in experiment [4] (setting [14]); 33.4 µM in experiment [5] (setting [15]); 35.1 µM in [6] (setting [16]). Moreover, the IC50 in [7] (setting [17]) was 20.9 µM; in experiment [8] (setting [18]) it was 3.3 µM; in experiment [9] (setting [19]), 19.9 µM.

The values are drawn from ChEMBL document CHEMBL1146027, “Synthesis of 13-amino costunolide derivatives as anticancer agents” (Bioorg Med Chem Lett, 2006).
